Reference: ChEMBL document CHEMBL3526139, “Clinical pharmacokinetics, metabolism, and drug-drug interaction of carfilzomib” (Drug Metab Dispos, 2013)

Assays:
[1] = target: Cytochrome P450 3A (Homo sapiens, UniProt P08684+P20815+Q9HB55+P24462); experiment: Inhibition of CYP3A in human liver microsomes treated with […] up to 30 uM by LC-MS/MS analysis; type: ADME
Procedure, shortened: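 Metabolites were tested for CYP3A inhibition in HLM at 0.04–30 µM, with or without a 30-min preincubation. Midazolam or testosterone substrate was used with a 5-min reaction and LC-MS/MS read-out.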

[2] = Drug excretion in urine of human patient with relapsed and refractory hematological malignancies treated intravenously with carfilzomib on days 1, 2, 8, 9, 15 and 16 of 28-day cycle over 2 to 10 mins by LC-MS/MS analysis; type: ADME; conditions: in vivo, iv
[3] = test system: Homo sapiens; experiment: Ratio of compound AUC (infinity) to carfilzomib AUC (infinity) in human multiple myeloma patient with normal renal function treated with carfilzomib at 15 mg/m'2, iv on days 1, 2, 8, 9, 15 and 16 of 28-day cycle over 2 to 10 mins by LC-MS/MS analysis; type: ADME, organism-based; conditions: in vivo
[4] = test system: Plasma; experiment: Drug level in plasma of human patient with relapsed and refractory hematological malignancies treated intravenously with carfilzomib on days 1, 2, 8, 9, 15 and 16 of 28-day cycle over 2 to 10 mins by LC-MS/MS analysis; type: ADME; conditions: iv
[5] = target: T1, CYP3A (Homo sapiens, UniProt P08684+P20815+P24462+Q9HB55); experiment: Time-dependent inhibition of CYP3A in human liver microsomes preincubated for 30 mins with carfilzomib by LC-MS/MS analysis; type: ADME; conditions: liver microsomes
Procedure, shortened: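 Pooled HLM (16 donors) given carfilzomib 0.01–10 µM in duplicate at 37°C with a 30-min preincubation before probe substrate was added. Substrate was set near Km (testosterone Km 100 µM; midazolam Km 3.8 µM). Protein was 0.1 mg/mL, or 0.05 mg/mL with midazolam. Metabolite formation was read by LC-MS/MS after 5 min and expressed relative to 0.5% acetonitrile controls to give IC50.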

[6] = target: T1, CYP3A; experiment: Inhibition of CYP3A in human liver microsomes treated with carfilzomib by LC-MS/MS analysis; type: ADME
[7] = clinical; conditions: human, plasma, po
[8] = clinical; conditions: human, plasma, po; remark: listed apart in the source
[9] = Half life in solid tumor patient at 2 mg, po administered as single dose followed by co-treatment with 27 mg/m2, iv carfilzomib over 2 to 10 mins on days 1, 2, 8, 9, 15 and 16 of single 28-day cycle measured on day 1; conditions: human, in vivo
[10] = Tmax in solid tumor patient at 2 mg, po administered as single dose followed by co-treatment with 27 mg/m2, iv carfilzomib over 2 to 10 mins on days 1, 2, 8, 9, 15 and 16 of single 28-day cycle measured on day 16; type: ADME, organism-based; conditions: human, in vivo
Procedure, shortened: (§1)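 Oral midazolam 2 mg single dose on Day -7, then 2 mg given immediately after IV carfilzomib (27 mg/m2, 2–10 min infusion) on Days 1 and 16. Plasma sampled pre-dose and 5, 10, 30 min, 1–24 h post-midazolam. Midazolam measured by liquid-liquid extraction (methyl tert-butyl ether) and LC-MS/MS, range 0.100–100 ng/mL, d4-midazolam internal standard. Tmax derived noncompartmentally.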

[11] = AUC(infinity) in solid tumor patient at 2 mg, po administered as single dose measured on day 7; conditions: human, plasma
[12] = clinical; conditions: human, plasma, po, 2 mg
[13] = clinical; conditions: human, plasma, po; remark: listed apart in the source
[14] = clinical; conditions: human, in vivo, po
[15] = clinical; conditions: human, in vivo, po; remark: listed apart in the source
[16] = clinical; conditions: human, plasma, po; remark: listed apart in the source
[17] = clinical; conditions: human, in vivo, po; remark: listed apart in the source
[18] = Tmax in solid tumor patient at 2 mg, po administered as single dose followed by co-treatment with 27 mg/m2, iv carfilzomib over 2 to 10 mins on days 1, 2, 8, 9, 15 and 16 of single 28-day cycle measured on day 1; type: ADME, organism-based; conditions: human, in vivo; procedure, shortened: as §1
[19] = AUC(last) in solid tumor patient at 2 mg, po administered as single dose measured on day 7; conditions: human, plasma
[20] = clinical; conditions: human, plasma, po; remark: listed apart in the source
[21] = clinical; conditions: human, plasma, po; remark: listed apart in the source

For `O=C(CN1CCOCC1)NC(CCc1ccccc1)C(=O)O` (stereo not drawn), the “inhibition (INH)” value [1] was “Not Active”, the Drug excretion [2] was “metabolite_detected” and the Ratio [3] was 1.2. The Drug metabolism [4] was “metabolite_detected”.

With `CC(C)CC(NC(=O)C(CCc1ccccc1)NC(=O)CN1CCOCC1)C(=O)O` (stereo not drawn) the “inhibition (INH)” value [1] was “Not Active”, the Drug excretion [2] was “metabolite_detected” and the Ratio [3] was 0.11. The Drug metabolism [4] was “metabolite_detected”.

In the case of `CC(C)CC(NC(=O)C(CCc1ccccc1)NC(=O)CN1CCOCC1)C(=O)NC(Cc1ccccc1)C(=O)NC(CC(C)C)C(=O)C(C)(O)CO` (stereo not drawn), the Drug excretion [2] is reported as “metabolite_detected”, the Ratio [3] is reported as 0.28 and the IC50 at 30 min [5] is reported as 1800 nM. For the same compound, the Drug metabolism [4] was “metabolite_detected” and the IC50 [6] was over 30000 nM.

Compound `Cc1ncc2n1-c1ccc(Cl)cc1C(c1ccccc1F)=NC2` [MIDAZOLAM] has an AUC(0-t) [7] of 48.4 ng·h/mL, an AUC(0-inf) [8] of 51.5 ng·h/mL and a half-life [9] of 6.3 h. It also gave a Tmax [10] of 0.8 h, an AUC(0-inf) [11] of 54.3 ng·h/mL and an AUC(0-t) at 12 h [12] of 42.5 ng·h/mL. The AUC(0-t) [13] was 40.3 ng·h/mL, the half-life [14] was 5.5 h and the Cmax [15] was 15.7 ng/mL. For the same compound, the AUC(0-t) [16] was 47.3 ng·h/mL, the Cmax [17] was 16 ng/mL and the Tmax [18] was 0.7 h. It also gave an AUC(0-t) [19] of 49.8 ng·h/mL, an AUC(0-t) [20] of 48.4 ng·h/mL and an AUC(0-inf) [21] of 59.9 ng·h/mL.
